Consider 29 compounds from ChEMBL document CHEMBL1122837, “Angiotensin converting enzyme inhibitors: N-substituted D-glutamic acid gamma dipeptides” (J Med Chem, 1985).

Assay [1] relates to Rattus norvegicus. Briefly: Percent inhibitory activity against angiotensin I pressor response 2 hr after peroral administration at dose 1 mg/kg. Format: functional. As to conditions: route oral. Put shortly: (§1)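 Normotensive rats were dosed orally. The angiotensin I pressor response was followed, and the maximum percent inhibition 2 h after administration was reported.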
The test system of assay [2] is Rattus norvegicus. Briefly: Percent inhibitory activity against angiotensin I pressor response 15 min after intravenous administration at dose 0.1 mg/kg. Format: functional. As to conditions: 0.25 h. In short, it runs like this: (§2)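 Normotensive rats received the test compound intravenously. The angiotensin I pressor response was measured 15 min after dosing and reported as percent inhibition.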

Assay [3] deals with T1, Angiotensin-converting enzyme (Oryctolagus cuniculus, UniProt P12822).
T1 sequence (P12822 whole entry): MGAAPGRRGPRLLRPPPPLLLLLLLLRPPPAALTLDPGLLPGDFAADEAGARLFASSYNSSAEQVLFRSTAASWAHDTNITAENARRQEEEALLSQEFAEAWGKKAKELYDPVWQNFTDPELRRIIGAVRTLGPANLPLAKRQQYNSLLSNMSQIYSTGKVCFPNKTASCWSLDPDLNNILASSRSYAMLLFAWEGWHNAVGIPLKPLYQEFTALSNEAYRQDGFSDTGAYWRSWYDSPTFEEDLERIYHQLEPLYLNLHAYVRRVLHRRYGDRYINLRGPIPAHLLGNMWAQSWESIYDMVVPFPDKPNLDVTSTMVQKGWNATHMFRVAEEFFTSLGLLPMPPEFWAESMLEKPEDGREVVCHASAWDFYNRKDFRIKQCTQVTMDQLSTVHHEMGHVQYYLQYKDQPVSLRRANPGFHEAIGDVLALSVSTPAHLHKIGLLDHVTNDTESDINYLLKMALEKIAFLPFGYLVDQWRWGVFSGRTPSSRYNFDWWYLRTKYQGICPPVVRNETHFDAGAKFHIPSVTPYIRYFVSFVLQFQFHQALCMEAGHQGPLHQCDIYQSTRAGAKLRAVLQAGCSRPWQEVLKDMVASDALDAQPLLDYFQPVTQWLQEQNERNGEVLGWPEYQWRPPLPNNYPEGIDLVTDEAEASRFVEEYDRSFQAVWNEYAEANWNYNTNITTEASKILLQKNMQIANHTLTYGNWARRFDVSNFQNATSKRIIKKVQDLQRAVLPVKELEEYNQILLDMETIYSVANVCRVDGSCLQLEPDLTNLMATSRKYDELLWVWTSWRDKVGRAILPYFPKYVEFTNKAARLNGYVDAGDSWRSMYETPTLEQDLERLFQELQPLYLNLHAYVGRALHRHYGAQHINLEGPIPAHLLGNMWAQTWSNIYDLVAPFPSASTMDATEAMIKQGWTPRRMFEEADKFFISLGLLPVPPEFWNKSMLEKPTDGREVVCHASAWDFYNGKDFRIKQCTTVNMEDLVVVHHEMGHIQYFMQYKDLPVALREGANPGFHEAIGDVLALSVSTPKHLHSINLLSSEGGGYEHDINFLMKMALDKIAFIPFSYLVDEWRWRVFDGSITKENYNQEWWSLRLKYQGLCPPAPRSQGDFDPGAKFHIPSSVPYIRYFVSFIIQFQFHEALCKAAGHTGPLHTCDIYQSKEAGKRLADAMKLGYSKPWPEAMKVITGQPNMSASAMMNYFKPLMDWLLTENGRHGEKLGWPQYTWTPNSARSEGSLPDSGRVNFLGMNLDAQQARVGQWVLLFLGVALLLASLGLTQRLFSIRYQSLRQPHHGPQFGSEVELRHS
Briefly: In vitro inhibition of angiotensin I converting enzyme from rabbit lung. Format: tissue-based.

Assay [4] concerns Rattus norvegicus. Briefly: Percent inhibitory activity against angiotensin I pressor response 15 min after intravenous administration at dose 1 mg/kg. Format: functional. The note with it: 0.25 h. In short, it runs like this:
as §2

Assay [5] has as its system Rattus norvegicus. The assay is described as follows: Percent inhibitory activity against angiotensin I pressor response 2 hr after peroral administration at dose 10 mg/kg. The assay is classed as functional. As to conditions: route oral. Put shortly:
as §1

With `O=C(NC(CCC(=O)N1c2ccccc2C[C@@H]1C(=O)O)C(=O)O)OCc1ccccc1` (some centres undefined), the inhibition in vivo at 1 mg/kg in assay [1] is 0%. The compound also displayed an inhibition in vivo at 0.1 mg/kg in assay [2] of 70%. Further, the concentration for half-maximal inhibition (IC50) in assay [3] is 7 nM.
With `O=C(N[C@H](CCC(=O)N1[C@H](C(=O)O)C[C@@H]2CCCC[C@@H]21)C(=O)O)OCc1ccccc1`, in assay [3], inhibition was half-maximal at 2.7 nM (IC50).
The same measure, in the same setting: next, `CN(C)CCCOC(=O)[C@@H]1Cc2ccccc2N1C(=O)CC[C@@H](NC(=O)OCc1ccccc1)C(=O)O`: 37 nM; `O=C(N[C@@H](CCC(=O)N1c2ccccc2CC1C(=O)O)C(=O)O)OCc1ccccc1` (some centres undefined): 500 nM.
In assay [4], `O=C(CCc1ccccc1)N[C@H](CCC(=O)N1c2ccccc2C[C@H]1C(=O)O)C(=O)O` registered an inhibition in vivo at 1 mg/kg of 76%. Besides, the IC50 in assay [3] came to 40 nM.
In assay [3], `O=C(N[C@H](CCC(=O)N1c2ccccc2C[C@H]1C(=O)O)C(=O)O)c1ccccn1` had an IC50 of 57 nM.
On the same count and under the same terms, the result for `CC(=O)N[C@H](CCC(=O)N1c2ccccc2C[C@H]1C(=O)O)C(=O)O` reads 95 nM.
In turn, `O=C(N[C@H](CCC(=O)N1c2ccccc2C[C@H]1C(=O)O)C(=O)O)c1cccnc1` displayed an inhibition in vivo at 1 mg/kg in assay [1] of 0%. The compound also registered an inhibition in vivo at 0.1 mg/kg in assay [2] of 79%. In addition, the IC50 in assay [3] amounted to 24 nM.
Consider `O=C1OCN(C(=O)OCc2ccccc2)[C@@H]1CCC(=O)N1c2ccccc2C[C@H]1C(=O)O`, for which inhibition in assay [3] was half-maximal at 52 nM (IC50).
Consider `O=C(O)[C@@H](CCC(=O)N1c2ccccc2C[C@H]1C(=O)O)NS(=O)(=O)Cc1ccccc1`, for which, in assay [3], the IC50 was 29 nM.
Take `O=C(N[C@H](CCC(=O)N1c2ccccc2CCC1C(=O)O)C(=O)O)OCc1ccccc1` (some centres undefined): the IC50 in assay [3] worked out at 88 nM. Compared with the last compound, the IC50 is about 3-fold higher.
Consider `O=C(O)[C@@H](CCC(=O)N1c2ccccc2C[C@H]1C(=O)O)NCc1ccccc1`, for which half-maximal inhibition in assay [3] (IC50) required 300 nM.
On to `O=C(N[C@H](CCC(=O)N1c2ccccc2C[C@H]1C(=O)OCc1cccnc1)C(=O)O)OCc1ccccc1`, for which 10 mg/kg produced 15% inhibition in vivo in assay [5]. Also, the inhibition in vivo at 1 mg/kg in assay [4] amounted to 70%. In addition, in assay [3], the half-inhibitory concentration (IC50) turned out to be 350 nM.
For `CCOC(=O)[C@@H]1Cc2ccccc2N1C(=O)CC[C@@H](NC(=O)OCc1ccccc1)C(=O)O`, it took 4700 nM to reach half-maximal inhibition in assay [3] (IC50). This counts as single-digit micromolar.
The same measure, in the same setting: the result for `O=C(NCCCCC(NC(=O)OCc1ccccc1)C(=O)N[C@H](CCC(=O)N1c2ccccc2C[C@H]1C(=O)O)C(=O)O)OCc1ccccc1` (some centres undefined) reads 61 nM.
`CCOC(=O)[C@@H](CCC(=O)N1c2ccccc2C[C@H]1C(=O)O)NC(=O)c1cccnc1` yielded an inhibition in vivo at 10 mg/kg in assay [5] of 30%. In assay [4], this compound returned an inhibition in vivo at 1 mg/kg of 100%. The same compound gave an IC50 in assay [3] of 2200 nM.
In turn, `N[C@H](CCC(=O)N1c2ccccc2C[C@H]1C(=O)O)C(=O)O` displayed an IC50 in assay [3] of 10000 nM.
Turning to `O=C(N[C@H](CCC(=O)N1CCC[C@H]1C(=O)O)C(=O)O)OCc1ccccc1`, the IC50 in assay [3] was 50 nM.
`O=C(N[C@H](CCC(=O)N1C[C@H]2CCCC[C@H]2C[C@H]1C(=O)O)C(=O)O)OCc1ccccc1` came in with an IC50 in assay [3] of 17 nM.
The same measure, in the same setting: next, `O=C(N[C@H](CCC(=O)N1Cc2ccccc2C[C@H]1C(=O)O)C(=O)O)OCc1ccccc1`: 14 nM.
`COc1ccc(N(CC(=O)O)C(=O)CC[C@@H](NC(=O)OCc2ccccc2)C(=O)O)cc1OC` displayed a half-maximal inhibitory concentration (IC50) in assay [3] of 21 nM.
Take `O=C(O)CN(C(=O)CC[C@@H](NC(=O)OCc1ccccc1)C(=O)O)C1CCCC1`: inhibition in assay [3] was half-maximal at 40 nM (IC50).
On to `CN(C)CCOC(=O)[C@@H]1Cc2ccccc2N1C(=O)CC[C@@H](NC(=O)OCc1ccccc1)C(=O)O`, for which 7 nM corresponded to half-maximal inhibition in assay [3] (IC50).
Consider `Cc1ccc(S(=O)(=O)N[C@H](CCC(=O)N2c3ccccc3C[C@H]2C(=O)O)C(=O)O)cc1`, for which the IC50 in assay [3] is 20 nM.
`NCCCCC(N)C(=O)N[C@H](CCC(=O)N1c2ccccc2C[C@H]1C(=O)O)C(=O)O` (some centres undefined) yielded an IC50 in assay [3] of 188 nM. Compared with the last compound, the IC50 is about 9.4-fold higher.
In assay [3], `NC(=O)[C@@H]1Cc2ccccc2N1C(=O)CC[C@@H](NC(=O)OCc1ccccc1)C(=O)O` came in with a half-inhibitory concentration (IC50) of 160 nM.
Take `O=C(N[C@H](CCC(=O)N1c2ccccc2C[C@H]1C(=O)O)C(=O)O)c1ccccc1`: at 0.1 mg/kg the inhibition in vivo in assay [2] was 55%. In assay [3], 28 nM corresponded to half-maximal inhibition (IC50).
In assay [3], `O=C(Nc1ccccc1)N[C@H](CCC(=O)N1c2ccccc2C[C@H]1C(=O)O)C(=O)O` had an IC50 of 44 nM. This lies in the double-digit nanomolar range.
For `O=C(O)[C@@H](CCC(=O)N1c2ccccc2C[C@H]1C(=O)O)N(Cc1ccccc1)C(=O)OCc1ccccc1`, in assay [3], the IC50 stood at 10000 nM. Compared with the last compound, the IC50 is about 230-fold higher.

What is called inhibition in vivo is the share of the control response that was lost under treatment. Read a high inhibition in vivo as a strong effect. The term IC50 denotes the concentration that gives 50% inhibition. High values mean a need for much substance, low ones inhibition by little substance.
